Assay results from different studies.
Protocols differ between the studies behind these lines.
Organism: Leishmania donovani
Observed: parasite growth

Compound | method | cells | tested at | time | setting | endpoint | result
Fc1cccc(Nc2nc(-c3ccccn3)nc3ccccc23)c1 | imaging | THP-1 | – | – | intracellular, amastigote | IC50 | 790 nM
COc1ccccc1-c1n[nH]c2nc(NC3CCN(C(=O)Cc4ccc(OCCOCCNC(=O)OC(C)(C)C)cc4)CC3)ncc12 | – | THP-1 | – | – | intracellular, amastigote | EC50 | 4510 nM
C[C@@H]1[C@H](O)[C@@H](C)/C=C/C=C/C=C/C=C/C=C/C=C/C=C/[C@H](O[C@@H]2O[C@H](C)[C@@H](O)[C@H](N)[C@@H]2O)C[C@@H]2O[C@](O)(C[C@@H](O)C[C@@H](O)[C@H](O)CC[C@@H](O)C[C@@H](O)CC(=O)O[C@H]1C)C[C@H](O)[C@H]2C(=O)O | – | – | – | – | promastigote | IC50 | 135 nM
CCCCCCCC/C=C\CCCCCCCCCCCCOP(=O)([O-])OCC[N+](C)(C)C | resazurin | – | 50 µM | 72 h | promastigote | inhibition | 108%
COc1ccccc1-c1n[nH]c2nc(N[C@H]3CC[C@H](NS(=O)(=O)CCCOCCOCCN)CC3)ncc12 | – | – | – | – | amastigote | EC50 | 4210 nM
COc1cc(NC(C)CCCNC(=S)NCCCC(C)Nc2cc(OC)cc3ccc(C(C)(C)C)nc23)c2nc(C(C)(C)C)ccc2c1.Cl.Cl (stereo not drawn) | resazurin | – | – | – | promastigote | IC90 | 20 to 31 µg/mL
COc1ccccc1-c1n[nH]c2nc(NC3CCN(C(=O)Cc4ccc(OCCOCCN)cc4)CC3)ncc12 | – | – | – | – | amastigote | EC50 | 1990 nM
c1ccc(CNc2nc(-c3ccccn3)nc3ccccc23)cc1 | imaging | THP-1 | – | – | intracellular, amastigote | IC50 | 1100 nM
C[C@@H]1[C@H](O)[C@@H](C)/C=C/C=C/C=C/C=C/C=C/C=C/C=C/[C@H](O[C@@H]2O[C@H](C)[C@@H](O)[C@H](N)[C@@H]2O)C[C@@H]2O[C@](O)(C[C@@H](O)C[C@@H](O)[C@H](O)CC[C@@H](O)C[C@@H](O)CC(=O)O[C@H]1C)C[C@H](O)[C@H]2C(=O)O | MTT | – | – | 48 h | promastigote | IC90 | 5400 nM
COc1cc(NC(C)CCCNC(=S)NCCCC(C)Nc2cc(OC)cc3cccnc23)c2ncccc2c1.Cl.Cl (stereo not drawn) | resazurin | – | – | – | promastigote | IC50 | 4 to 9 µg/mL
C[C@@H]1[C@H](O)[C@@H](C)/C=C/C=C/C=C/C=C/C=C/C=C/C=C/[C@H](O[C@@H]2O[C@H](C)[C@@H](O)[C@H](N)[C@@H]2O)C[C@@H]2O[C@](O)(C[C@@H](O)C[C@@H](O)[C@H](O)CC[C@@H](O)C[C@@H](O)CC(=O)O[C@H]1C)C[C@H](O)[C@H]2C(=O)O | resazurin | – | – | 72 h | promastigote | IC90 | 1.8 µg/mL
CCCCCCCCCCCCCCCCOP(=O)([O-])OCC[N+](C)(C)C | resazurin | – | 25 µM | 72 h | promastigote | inhibition | 100%
